We go through 1 sequence from ChEMBL document CHEMBL1212759, “Antifungal activity of colistin against mucorales species in vitro and in a murine model of Rhizopus oryzae pulmonary infection” (Antimicrob Agents Chemother, 2010).

For experiment [1], the system named is Rhizopus arrhizus. Briefly: Antimicrobial activity against Rhizopus oryzae isolate 5879 after 24 hrs in RMPI 1640 medium by broth microdilution method. The class given is functional, organism-based. Put shortly:
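Broth microdilution in RPMI 1640 with […], without bicarbonate. Colistin was serially diluted 64 to 0.06 μg/ml. Spores came from YAG plates grown 48–72 h at 37°C, were filtered and counted, and were inoculated at 0.5 × 10^4 to 4 × 10^4 cells/ml. Plates were incubated 24 h at 37°C. MIC was read visually as the lowest concentration giving 100% growth inhibition.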
(In general: Dilution methods test growth across graded concentrations, often in twofold steps.)

Experiment [2] has as its system Mucor circinelloides. Briefly: Antimicrobial activity against Mucor circinelloides isolate 4030 after 24 hrs in yeast nitrogen base complete medium by broth microdilution method. The experiment is classed as functional, organism-based. Put shortly: (§1)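 Broth microdilution in YNB complete medium with colistin at 128 to 0.12 μg/ml. Freshly collected spores were inoculated at 0.5 × 10^4 to 4 × 10^4 cells/ml and incubated 24 h at 37°C. MIC was read visually as the lowest concentration with complete (100%) growth inhibition.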

In experiment [3] the test system is Rhizopus arrhizus. The experiment can be described thus: Antimicrobial activity against Rhizopus oryzae isolate 4153 after 24 hrs in yeast nitrogen base complete medium by broth microdilution method. The class given is functional, organism-based. An outline of the steps: as §1
For experiment [4], the system named is Mucor circinelloides. Briefly: Antimicrobial activity against Mucor circinelloides isolate 4818 after 24 hrs in yeast nitrogen base complete medium by broth microdilution method. The experiment is classed as functional, organism-based. Put shortly:
as §1

Experiment [5] has as its system Cunninghamella bertholletiae. Briefly: Antimicrobial activity against Cunninghamella bertholletiae isolate 6733 after 24 hrs in RMPI 1640 medium by broth microdilution method. The experiment is classed as functional, organism-based. Put shortly: (§2)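 Colistin was serially diluted from 64 to 0.06 μg/ml in RPMI 1640 with glucamine and without bicarbonate. Fresh spores from 48–72 h YAG plates were added at 0.5 × 10^4 to 4 × 10^4 cells/ml. Plates were incubated 24 h at 37°C. MIC was read visually as the lowest concentration giving 100% growth inhibition.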

For another experiment, the system named is Rhizopus homothallicus. The experiment can be described thus: Antimicrobial activity against Rhizopus homothallicus isolate 6360 after 24 hrs in RMPI 1640 medium by broth microdilution method. The experiment is classed as functional. Put shortly:
as §2

Consider COLISTIN, for which the MFC was 32 µg/mL against Rhizopus arrhizus [1]; > 128 µg/mL with Mucor circinelloides [2]; > 128 µg/mL against Rhizopus arrhizus [3]; > 128 µg/mL with Mucor circinelloides [4]; 64 µg/mL in experiment [5]; 64 µg/mL in the experiment on Rhizopus homothallicus. The MIC is 32 µg/mL in the experiment with Rhizopus arrhizus [1]; 128 µg/mL against Mucor circinelloides [2]; 128 µg/mL against Rhizopus arrhizus [3]; 128 µg/mL against Mucor circinelloides [4]; 32 µg/mL in experiment [5]; 32 µg/mL in the experiment with Rhizopus homothallicus.

As a reminder, the MIC is the lowest concentration that inhibits growth of the organism. Higher therefore signals a need for much substance.
